Measured values taken from PubChem BioAssay AID493160 (Sanford-Burnham Center for Chemical Genomics, 2011).
Screen size: about 340,000 compounds; about 540 (0.16%) were called active. This is one part of a sample in which actives are shown more often than they occur.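 The calls were made as follows: active = inhibition above about 35% when tested at 20 µM (limit read from the data); inactive = the rest.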

Molecular target: Hexokinase HKDC1 (Homo sapiens) (UniProt Q2TB90)
Test: blockers of human HKDC1 enzyme activity – biochemical, fluorescence, uHTS, primary screen (AID 493160);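 also: plate controls were DMSO wells with enzyme for no effect and DMSO wells lacking enzyme for full effect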
Conditions: recombinant HKDC1, G6PDH/diaphorase resazurin coupled fluorescence; at 20 µM; hits give high values
In short: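 Assay system: in-house recombinant HK5 (HKDC1) enzyme. Input: HKDC1 at 5 µg/mL. Medium: Tris pH 8.0 buffer with MgCl2, Tween-20, BSA, BME. Dosing: single 20 µM dose. Schedule: 90 min reaction incubation at room temperature, dark. Signal: resazurin-to-resorufin fluorescence via G6PDH and diaphorase coupling, 525/613 nm. Controls: DMSO-enzyme wells negative, buffer-substituted wells positive.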

Sequence of Hexokinase HKDC1 (Homo sapiens) (Q2TB90 whole entry, looked up): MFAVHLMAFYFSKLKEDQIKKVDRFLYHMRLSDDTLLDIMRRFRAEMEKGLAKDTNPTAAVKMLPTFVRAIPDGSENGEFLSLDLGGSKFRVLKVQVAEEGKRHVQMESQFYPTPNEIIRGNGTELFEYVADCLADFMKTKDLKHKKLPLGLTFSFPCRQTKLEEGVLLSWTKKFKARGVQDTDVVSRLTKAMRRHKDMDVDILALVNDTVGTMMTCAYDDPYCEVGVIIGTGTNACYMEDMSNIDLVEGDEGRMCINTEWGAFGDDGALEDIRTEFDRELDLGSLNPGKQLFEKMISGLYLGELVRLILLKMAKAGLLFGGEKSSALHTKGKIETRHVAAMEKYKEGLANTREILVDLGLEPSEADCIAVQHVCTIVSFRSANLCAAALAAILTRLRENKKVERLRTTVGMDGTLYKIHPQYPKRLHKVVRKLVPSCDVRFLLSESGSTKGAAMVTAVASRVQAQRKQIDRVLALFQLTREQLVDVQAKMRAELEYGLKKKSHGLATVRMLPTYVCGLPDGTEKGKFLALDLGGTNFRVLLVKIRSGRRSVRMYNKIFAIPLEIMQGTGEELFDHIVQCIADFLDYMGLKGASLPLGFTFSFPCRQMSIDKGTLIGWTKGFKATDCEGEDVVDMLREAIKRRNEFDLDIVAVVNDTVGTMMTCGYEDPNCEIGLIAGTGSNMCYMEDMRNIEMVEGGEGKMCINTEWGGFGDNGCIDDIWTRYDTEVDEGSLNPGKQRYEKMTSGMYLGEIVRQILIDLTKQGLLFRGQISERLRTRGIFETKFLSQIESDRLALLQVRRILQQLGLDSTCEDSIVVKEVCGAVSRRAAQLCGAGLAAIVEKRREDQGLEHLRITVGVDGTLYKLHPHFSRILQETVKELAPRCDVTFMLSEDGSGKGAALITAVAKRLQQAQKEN

Structure (SMILES)	inhibition
CC(C)C[C@H](NC(=O)N1CC(=O)Nc2ccccc21)C(=O)N[C@H](Cc1ccccc1)C(=O)O	-0.33% (inactive)
COc1ccc(C(=O)Nc2cc(S(=O)(=O)N3CCCC3)ccc2Cl)cc1	1.91% (inactive)
C/C(=N\NC(=O)COc1ccc(C)cc1[N+](=O)[O-])c1ccc2c(c1)OCCO2	2.16% (inactive)
CCCCN(C(=O)c1ccc2ccccc2c1)c1c(N)n(CCCC)c(=O)[nH]c1=O	-1.92% (inactive)
CCOC(=O)CSc1nc2ccc(C)cc2n2cnnc12	53% (active)
O=C(O)CCn1cc(/C=C/C(=O)c2ccc(Cl)cc2)c(-c2cccc(Br)c2)n1	17.1% (inactive)
CN1c2ccc(C=O)c3c(C=O)ccc(c23)N(C)C1(C)C	36.4% (active)
CCOC(=O)C(C)n1cnc2scc(-c3ccc(C)c(C)c3)c2c1=O (stereo not given)	-0.93% (inactive)
Cc1ccc(C(C)(C)C)c(OCCCCN2CCCC2)c1	-1.47% (inactive)
Cc1ccc(Nc2nnc(SC(C)C(=O)NC3CC3)s2)cc1 (stereo not given)	-5.42% (inactive)
Cc1ccc(CNC(=O)CCNS(=O)(=O)c2cccc3nonc23)cc1	10.6% (inactive)
O=C(Nc1cc(-c2nn(CC(=O)N3CCCCC3)c(=O)c3ccccc23)ccc1N1CCOCC1)c1ccc(Cl)cc1	-2.81% (inactive)
O=C1N[C@@H](Cc2ccccc2)C(=O)N2[C@H]1C[C@]1(Br)c3ccccc3N(S(=O)(=O)c3ccccc3)[C@H]21	8.21% (inactive)
COc1ccc(-c2csc3ncnc(Oc4ccc5c(C)cc(=O)oc5c4)c23)cc1	6.07% (inactive)
Cc1ccc(-c2cnc(NC(=O)CCC(=O)N(C)Cc3ccccc3)n2C)cc1	-3.47% (inactive)
COc1ccc(NC(=O)CSc2ccc(-c3ccco3)nn2)c(OC)c1	47.3% (active)
COc1ccc(OCCCC(=O)Oc2ccc(OC)cc2)cc1	-15% (inactive)
CCCCc1nc(SCC(=O)Nc2nnc(C(C)C)s2)n[nH]1	-4.74% (inactive)
COc1ccc(N(C(=O)c2cccnc2)S(=O)(=O)c2ccc(OC)c(OC)c2)cc1	-5.15% (inactive)
Oc1c(C(c2ccco2)N2CCC3(CC2)OCCO3)sc2ncnn12 (stereo not given)	0.37% (inactive)
CCN(C[C@H]1N[C@@](Cc2ccccc2)(C(=O)OC)[C@H]2C(=O)N(Cc3ccccc3)C(=O)[C@@H]12)C(=O)c1ccc(C)cc1	-6.61% (inactive)
Cc1cccc(-n2c(SCC(=O)Nc3cccc(S(=O)(=O)NC4=NCCCCC4)c3)nc3ccccc3c2=O)c1C	1.69% (inactive)
O=c1[nH]c2ccccc2n2c(-c3ccccc3)nnc12	46.7% (active)
CCCCN(C(=O)c1cccc(N2C(=O)c3ccccc3C2=O)c1)c1c(N)n(CCCC)c(=O)[nH]c1=O	-1.42% (inactive)
O=C(c1cccnc1)N(Cc1ccccc1)C(=O)c1cccnc1	-5.95% (inactive)
CC(=O)N1CC(=O)N(CC(=O)Nc2ccc(Br)cc2)C1=S	-1.64% (inactive)
COc1cc(NC(=O)C2=C(C)OCCS2)c(Cl)cc1C(=O)NCCN1CCN(C)CC1	-3.87% (inactive)
COC(=O)c1c(C)c(C)nc(N)c1C#N	3.54% (inactive)

Structure (SMILES)	inhibition
CC(C)(C)Nc1c(N)c(=O)oc2ccccc12	44.6% (active)
COc1ccc(C(CCN(Cc2ccc(OC)c(OC)c2)C(=O)CCl)c2ccccc2)cc1 (stereo not given)	35.4% (active)
C=CCN(Cc1nc(-c2cc(OC)c3c(c2)OCO3)oc1C)C1CCS(=O)(=O)C1 (stereo not given)	-3.24% (inactive)
CCOC(=O)/C(=C\c1ccc([N+](=O)[O-])cc1)C(=O)c1cc(C(C)=O)c(Nc2ccccc2)s1	33.5% (inactive)
CCOc1ccc(N2C(=O)CN(c3cccc4ccccc34)C2=S)cc1	-10.4% (inactive)
COc1ccccc1CNS(=O)(=O)c1ccc(C)cc1	-4.09% (inactive)
CCCCN1C(=O)CCC(C(=O)O)C1c1ccc(OC)cc1 (stereo not given)	7.8% (inactive)
Cn1nc(C(F)(F)F)cc1-c1ccc(/C=C(\C#N)C(=O)c2cccc(C(F)(F)F)c2)s1	13.8% (inactive)
Cc1nnnn1/C(=C\c1ccccc1)C(=O)OCC(=O)N1CC2(C)CC1CC(C)(C)C2 (stereo not given)	-1.75% (inactive)
COc1cc(OC)c(C(=O)NCc2ccc3c(c2)OCO3)cc1OC	-0.69% (inactive)
O=C(C1CCN(S(=O)(=O)c2cnc[nH]2)CC1)N1CCN(Cc2ccc3c(c2)OCO3)CC1	0.71% (inactive)
O=C(/C=C(O)/C=C/c1ccc(O)cc1)/C=C/c1ccc(O)cc1	5.34% (inactive)
COC(=O)[C@H](Cc1ccccc1)NC(=O)Nc1ccc(S(N)(=O)=O)cc1	1.79% (inactive)
O=C(CC1NCCc2ccccc21)Nc1cccc(Cl)c1 (stereo not given)	8.29% (inactive)
O=C(NCC1CCCO1)c1ccc(S(=O)(=O)Nc2ccc(F)cc2)cc1 (stereo not given)	0.46% (inactive)
NS(=O)(=O)c1ccc(CCNC(=O)c2nc(CS(=O)(=O)c3ccc(Cl)cc3)no2)cc1	4.98% (inactive)
O=C1C(Cl)=C(Oc2ccccc2)C(=O)c2ccccc21	65.2% (active)
O=C(C[C@H]1C/C=C\C[C@@H](NC(=O)OCC2c3ccccc3-c3ccccc32)C(=O)O[C@@H](c2ccccc2)CNC1=O)N[C@H](CO)Cc1ccccc1	-0.6% (inactive)
CC1(C)OC(=O)C(=CSc2ccc(C(C)(C)C)cc2)C(=O)O1	-2.23% (inactive)
COc1ccc(CN(Cc2ccc(OC)cc2)C(=O)c2cccs2)cc1	1.52% (inactive)
O=S(N1CCCCCC1)C12CC3CC(CC(C3)C1)C2 (stereo not given)	-7.44% (inactive)
CCc1c(Nc2ccccc2Cl)nc(N)[nH]c1=O	-5.05% (inactive)
NC(=O)C1CC=CCC1C(=O)OCC(Cl)=C(Cl)Cl (stereo not given)	-10.8% (inactive)
O=S(=O)(NN=C1CCCCCCC1)c1ccc(Br)cc1	3.73% (inactive)
CC1CCCC(NC(=O)COC(=O)[C@@H]2CC(O)CN2S(=O)(=O)c2ccc3c(c2)OCCO3)C1C (stereo not given in full)	-2.96% (inactive)
Cc1ccc2c(c1)N(S(=O)(=O)c1cc(-c3cc(C)no3)ccc1C)CCO2	1.39% (inactive)
CC(=O)c1c(C)[nH]c(C(=O)COC(=O)c2cccc(S(=O)(=O)N(C)c3ccccc3)c2)c1C	16.7% (inactive)
